Columns and labels:
LNCaP [1] = assay: Antiproliferative activity was determined by colorimetric MTS assay in LNCaP cells after 72 hr of incubation with compounds (1-100 uM); Not active at 100 uM; assay type: functional, cell-based, Homo sapiens
Summary of the method: (§1)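 LNCaP cells exposed 72 h to compounds (1–100 μM). Proliferation read by colorimetric MTS assay. IC50 is the concentration giving 50% inhibition of cell proliferation. Mean ± SD of three independent experiments.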

[2] = biological target: T1, Alpha-1B adrenergic receptor (Rattus norvegicus, UniProt P15823); assay: Blocking activity was assessed by antagonism of (-)-phenylephrine induced contraction of rat spleen (alpha1B adrenoceptor); assay type: functional, tissue-based; settings: read-out: pA2 (converted)
T1 sequence (P15823 whole entry): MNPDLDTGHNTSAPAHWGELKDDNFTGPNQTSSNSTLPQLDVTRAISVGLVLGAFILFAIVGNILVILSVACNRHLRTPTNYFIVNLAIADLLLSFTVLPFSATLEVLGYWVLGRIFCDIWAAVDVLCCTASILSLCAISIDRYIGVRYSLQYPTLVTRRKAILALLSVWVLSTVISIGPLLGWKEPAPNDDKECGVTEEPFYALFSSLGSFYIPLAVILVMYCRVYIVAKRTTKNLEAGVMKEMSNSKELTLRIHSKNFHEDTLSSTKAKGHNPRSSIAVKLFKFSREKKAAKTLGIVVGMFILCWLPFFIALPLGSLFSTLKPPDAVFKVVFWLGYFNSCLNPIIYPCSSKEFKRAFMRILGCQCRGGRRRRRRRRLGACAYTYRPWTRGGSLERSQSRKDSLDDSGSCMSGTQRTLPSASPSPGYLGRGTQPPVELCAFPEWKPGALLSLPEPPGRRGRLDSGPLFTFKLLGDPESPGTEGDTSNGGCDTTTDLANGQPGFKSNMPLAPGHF

[3] = biological target: T2, Alpha-1A adrenergic receptor (Rattus norvegicus, UniProt P43140); assay: Blocking activity was assessed by antagonism of (-)-noradrenaline induced contraction of rat prostatic vas deferens (alpha1A adrenoceptor); assay type: functional, tissue-based; settings: read-out: pA2 (converted)
T2 sequence (P43140 whole entry): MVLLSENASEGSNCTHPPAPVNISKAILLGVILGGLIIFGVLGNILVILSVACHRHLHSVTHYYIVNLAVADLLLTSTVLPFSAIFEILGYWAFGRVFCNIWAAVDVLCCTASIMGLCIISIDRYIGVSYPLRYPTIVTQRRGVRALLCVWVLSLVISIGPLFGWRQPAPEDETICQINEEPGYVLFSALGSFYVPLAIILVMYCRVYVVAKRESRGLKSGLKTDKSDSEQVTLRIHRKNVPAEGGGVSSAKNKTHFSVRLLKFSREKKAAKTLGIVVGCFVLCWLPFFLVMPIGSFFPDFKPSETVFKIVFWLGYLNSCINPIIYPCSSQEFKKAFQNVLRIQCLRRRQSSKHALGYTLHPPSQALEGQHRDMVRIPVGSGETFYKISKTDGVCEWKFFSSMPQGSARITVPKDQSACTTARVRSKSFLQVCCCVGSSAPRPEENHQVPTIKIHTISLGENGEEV

LNCaP [4] = assay: Antioxidant activity against formation of ROS was determined in t-BuOOH treated LNCaP cells after 24 hr of incubation with compounds (1-100 uM); assay type: functional, cell-based; settings: Homo sapiens
[5] = biological target: T3, Alpha-1D adrenergic receptor (Rattus norvegicus, UniProt P23944); assay: Blocking activity was assessed by antagonism of (-)-noradrenaline induced contraction of rat thoracic aorta (Alpha-1D adrenoceptor); assay type: functional, tissue-based; settings: read-out: pA2 (converted)
T3 sequence (P23944 whole entry): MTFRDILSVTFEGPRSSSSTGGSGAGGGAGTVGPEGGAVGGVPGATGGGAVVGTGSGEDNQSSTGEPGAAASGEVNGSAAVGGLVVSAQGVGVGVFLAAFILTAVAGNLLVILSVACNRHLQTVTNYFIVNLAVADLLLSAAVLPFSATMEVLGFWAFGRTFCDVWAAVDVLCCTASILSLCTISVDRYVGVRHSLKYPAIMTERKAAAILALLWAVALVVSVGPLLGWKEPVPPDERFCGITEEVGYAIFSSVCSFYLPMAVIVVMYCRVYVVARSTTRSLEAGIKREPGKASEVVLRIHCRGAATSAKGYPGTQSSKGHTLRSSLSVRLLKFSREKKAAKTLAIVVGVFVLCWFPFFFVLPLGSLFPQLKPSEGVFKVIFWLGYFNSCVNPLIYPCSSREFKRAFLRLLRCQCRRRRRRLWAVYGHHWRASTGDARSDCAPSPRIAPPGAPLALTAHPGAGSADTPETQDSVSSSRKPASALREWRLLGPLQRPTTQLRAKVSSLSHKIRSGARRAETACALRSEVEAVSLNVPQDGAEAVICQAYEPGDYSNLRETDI

[6] = biological target: T4, Alpha-1B adrenergic receptor (Homo sapiens, UniProt P35368); assay: Equilibrium dissociation constant was evaluated by radio-receptor binding assays using [3H]prazosin to label cloned human alpha 1b expressed in CHO cells; assay type: cell-based
T4 sequence (P35368 whole entry): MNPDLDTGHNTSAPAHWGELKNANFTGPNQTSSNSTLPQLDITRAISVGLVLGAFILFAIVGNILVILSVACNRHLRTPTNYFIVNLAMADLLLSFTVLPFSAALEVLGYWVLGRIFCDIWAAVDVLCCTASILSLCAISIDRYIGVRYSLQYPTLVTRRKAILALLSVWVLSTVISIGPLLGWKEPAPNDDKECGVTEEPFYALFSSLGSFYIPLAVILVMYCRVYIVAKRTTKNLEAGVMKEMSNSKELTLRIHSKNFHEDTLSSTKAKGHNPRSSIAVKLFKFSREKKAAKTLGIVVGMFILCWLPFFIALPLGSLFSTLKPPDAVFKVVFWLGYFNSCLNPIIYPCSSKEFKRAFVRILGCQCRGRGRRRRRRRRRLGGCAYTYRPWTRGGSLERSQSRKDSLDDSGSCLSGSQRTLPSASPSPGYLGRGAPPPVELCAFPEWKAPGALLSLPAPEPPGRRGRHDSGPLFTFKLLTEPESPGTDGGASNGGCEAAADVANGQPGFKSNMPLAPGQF

[7] = biological target: T5, Alpha-1D adrenergic receptor (Homo sapiens, UniProt P25100); assay: Equilibrium dissociation constant was evaluated by radio-receptor binding assays using [3H]prazosin to label cloned human alpha 1d expressed in CHO cells; assay type: cell-based
T5 sequence (P25100 whole entry): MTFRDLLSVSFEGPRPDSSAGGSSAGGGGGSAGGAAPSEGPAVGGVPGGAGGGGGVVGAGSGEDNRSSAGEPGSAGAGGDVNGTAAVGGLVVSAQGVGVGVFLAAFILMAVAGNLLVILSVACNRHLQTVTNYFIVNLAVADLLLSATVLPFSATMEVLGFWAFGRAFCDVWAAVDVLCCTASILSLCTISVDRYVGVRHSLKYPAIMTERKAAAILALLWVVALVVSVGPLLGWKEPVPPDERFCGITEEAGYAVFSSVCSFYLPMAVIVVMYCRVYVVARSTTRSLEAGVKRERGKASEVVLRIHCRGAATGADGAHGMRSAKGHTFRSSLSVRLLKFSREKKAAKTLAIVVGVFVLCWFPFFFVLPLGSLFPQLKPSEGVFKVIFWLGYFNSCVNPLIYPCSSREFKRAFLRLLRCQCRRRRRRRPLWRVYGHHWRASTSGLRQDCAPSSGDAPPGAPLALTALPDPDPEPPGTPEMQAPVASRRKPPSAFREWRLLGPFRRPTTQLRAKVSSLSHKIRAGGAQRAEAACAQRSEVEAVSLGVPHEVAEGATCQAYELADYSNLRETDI

[8] = biological target: T6, Alpha-1A adrenergic receptor (Homo sapiens, UniProt P35348); assay: Equilibrium dissociation constant was evaluated by radio-receptor binding assays using [3H]prazosin to label cloned human alpha 1a expressed in CHO cells; assay type: cell-based
T6 sequence (P35348 whole entry): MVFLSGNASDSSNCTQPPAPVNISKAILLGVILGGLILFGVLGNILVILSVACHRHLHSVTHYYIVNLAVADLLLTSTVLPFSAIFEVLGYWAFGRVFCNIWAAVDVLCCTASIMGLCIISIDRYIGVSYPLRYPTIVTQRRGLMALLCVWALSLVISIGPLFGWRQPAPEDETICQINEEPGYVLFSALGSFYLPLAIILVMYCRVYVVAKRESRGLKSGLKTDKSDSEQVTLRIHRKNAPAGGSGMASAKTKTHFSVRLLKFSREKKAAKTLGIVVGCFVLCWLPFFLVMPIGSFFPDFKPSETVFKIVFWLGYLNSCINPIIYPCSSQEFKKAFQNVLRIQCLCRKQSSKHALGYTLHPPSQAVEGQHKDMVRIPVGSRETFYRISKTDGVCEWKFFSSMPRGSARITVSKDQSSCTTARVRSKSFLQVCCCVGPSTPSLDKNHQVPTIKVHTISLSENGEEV

LNCaP [9] = assay: Antioxidant activity against formation of ROS was determined in t-BuOOH treated LNCaP cells after 24 hr of incubation with compounds (1-100 uM); Not active at 100 uM; assay type: functional, cell-based, Homo sapiens
LNCaP [10] = assay: Antiproliferative activity was determined by colorimetric MTS assay in LNCaP cells after 72 hr of incubation with compounds (1-100 uM); assay type: functional, cell-based; settings: Homo sapiens; summary of the method: as §1
LNCaP [11] = assay: Antiproliferative activity in MTS assay in LNCaP cells after 72 hr at 1-100 uM; Inactive at 100 uM; assay type: functional, cell-based, Homo sapiens; summary of the method: as §1
LNCaP [12] = assay: Antioxidant activity against t-BuOOH induced ROS formation in LNCaP cells after 24 hr at 1-100 uM; Inactive at 100 uM; assay type: functional, cell-based, Homo sapiens

| SMILES | IC50 (LNCaP [1]) | Kb [2] [nM] | Kb [3] [nM] | IC50 (LNCaP [4]) [µM] | Kb [5] [nM] | Ki [6] [nM] | Ki [7] [nM] | Ki [8] [nM] | IC50 (LNCaP [9]) | IC50 (LNCaP [10]) [µM] | IC50 (LNCaP [11]) | IC50 (LNCaP [12]) |
| --- | --- | --- | --- | --- | --- | --- | --- | --- | --- | --- | --- | --- |
| O=C(O)CCCCC1CCSS1 (stereo not drawn) [LIPOIC ACID, ALPHA] | Not Active | > 10000 | > 10000 | 54.9 | > 10000 | – | – | – | – | – | – | – |
| COc1cc2nc(N3CCN(C(=O)C4CCSS4)CC3)nc(N)c2cc1OC (stereo not drawn) | – | 1.74 | 18.6 | – | 0.871 | 0.537 | 0.49 | 0.813 | Not Active | 49.6 | – | – |
| COC1=CC(=O)c2ccccc2C1=O [2-Methoxy-1,4-naphthoquinone] | – | – | – | – | – | – | – | – | – | – | Not Active | Not Active |
| COc1cc2nc(N3CCN(C(=O)CC4CCSS4)CC3)nc(N)c2cc1OC (stereo not drawn) | – | 1.02 | 1 | – | 0.912 | 0.309 | 0.389 | 0.288 | Not Active | 52.6 | – | – |
| COc1cc2nc(N3CCN(C(=O)CCCCC4CCSS4)CC3)nc(N)c2cc1OC (stereo not drawn) | Not Active | 40.7 | 64.6 | 83.5 | 12 | 1.26 | 0.891 | 1.41 | – | – | – | – |

Further lines, results first:

| IC50 (LNCaP [1]) | Kb [2] [nM] | Kb [3] [nM] | IC50 (LNCaP [4]) [µM] | Kb [5] [nM] | Ki [6] [nM] | Ki [7] [nM] | Ki [8] [nM] | IC50 (LNCaP [9]) | IC50 (LNCaP [10]) [µM] | IC50 (LNCaP [11]) | IC50 (LNCaP [12]) | SMILES |
| --- | --- | --- | --- | --- | --- | --- | --- | --- | --- | --- | --- | --- |
| – | 3.09 | 22.9 | 2.63 | 0.891 | 0.676 | 0.933 | 1.26 | – | 8.82 | – | – | COc1cc2nc(N3CCN(C4=CC(=O)c5ccccc5C4=O)CC3)nc(N)c2cc1OC |
| Not Active | – | – | – | – | – | – | – | Not Active | – | – | – | COc1cc2nc(N3CCNCC3)nc(N)c2cc1OC [AMINODIMETHOXYQUINAZOLINYLPIPERAZINE] |
| – | – | – | – | – | – | – | – | Not Active | 67.5 | – | – | COc1cc2nc(N3CCN(C(=O)c4ccco4)CC3)nc(N)c2cc1OC [PRAZOSIN] |

Source: ChEMBL document CHEMBL1139490, “Design, synthesis, and biological evaluation of prazosin-related derivatives as multipotent compounds” (J Med Chem, 2005)
